ChEMBL document CHEMBL1121898, “Potential antiestrogens. Synthesis and evaluation of mammary tumor inhibiting activity of 1,2-dialkyl-1,2-bis(3'-hydroxyphenyl)ethanes” (1981)

Legend:
Rattus norvegicus [1] = species: Rattus norvegicus; assay: Percent change in DMBA-induced hormone-dependent mammary carcinoma tumor area at 8.5 mg after 28 days; format: functional
How it was run: (§1)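 DMBA-induced, hormone-dependent mammary adenocarcinoma in SD rats. Rats bearing at least one tumor >140 mm² were placed in groups of ten. Compound was given sc as a single dose (mg/kg) daily Monday–Thursday and a double dose on Friday. Tumors were counted at the start and as new tumors; responses were scored as complete remission (not palpable), partial remission (≥50% reduction), no change or progression. Tumor area and body weight were recorded as % change.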

Rattus norvegicus [2] = species: Rattus norvegicus; assay: Percent change in body weight DMBA-induced hormone-dependent mammary carcinoma tumors in rats at 34 mg for 7 days; format: functional
Rattus norvegicus [3] = species: Rattus norvegicus; assay: Progression of DMBA-induced hormone-dependent mammary carcinoma tumors in rats at 17 mg; format: functional
Rattus norvegicus [4] = species: Rattus norvegicus; assay: Percent unchanged tumor size of DMBA-induced hormone-dependent mammary carcinoma tumors in rats at 17 mg; format: functional
Rattus norvegicus [5] = species: Rattus norvegicus; assay: Percent unchanged tumor size of DMBA-induced hormone-dependent mammary carcinoma tumors in ovarectiemised rats; format: functional
How it was run: (§2)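 DMBA-induced, hormone-dependent mammary adenocarcinoma in SD rats, with ovariectomy as the treatment. Rats bearing at least one tumor >140 mm² were placed in groups of ten. Tumors were counted at the start and as new tumors. Responses were scored as complete remission, partial remission (≥50% size reduction), no change or progression, with % change in tumor area and body weight.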

[6] = target: T1, Estrogen receptor (Mus musculus) (UniProt O08537+P19785); assay: Inhibitory activity in mouse uterine weight test at 1000 ug; format: functional
T1 sequence (O08537 whole entry, looked up): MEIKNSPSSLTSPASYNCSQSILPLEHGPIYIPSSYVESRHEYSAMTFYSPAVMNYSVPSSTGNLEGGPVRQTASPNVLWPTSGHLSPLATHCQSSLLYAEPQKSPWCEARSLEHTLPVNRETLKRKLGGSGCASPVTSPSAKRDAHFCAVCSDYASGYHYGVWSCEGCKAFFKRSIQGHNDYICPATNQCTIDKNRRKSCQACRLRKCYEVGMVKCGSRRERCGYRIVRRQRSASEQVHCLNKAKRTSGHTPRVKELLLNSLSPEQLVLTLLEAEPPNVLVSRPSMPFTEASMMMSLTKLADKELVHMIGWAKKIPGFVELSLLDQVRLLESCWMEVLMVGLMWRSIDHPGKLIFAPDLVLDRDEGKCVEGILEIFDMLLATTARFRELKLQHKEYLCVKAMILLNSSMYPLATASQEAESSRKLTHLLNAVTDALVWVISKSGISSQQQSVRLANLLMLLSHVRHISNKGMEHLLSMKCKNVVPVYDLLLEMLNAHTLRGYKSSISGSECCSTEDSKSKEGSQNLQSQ
T1 sequence (P19785 whole entry, looked up): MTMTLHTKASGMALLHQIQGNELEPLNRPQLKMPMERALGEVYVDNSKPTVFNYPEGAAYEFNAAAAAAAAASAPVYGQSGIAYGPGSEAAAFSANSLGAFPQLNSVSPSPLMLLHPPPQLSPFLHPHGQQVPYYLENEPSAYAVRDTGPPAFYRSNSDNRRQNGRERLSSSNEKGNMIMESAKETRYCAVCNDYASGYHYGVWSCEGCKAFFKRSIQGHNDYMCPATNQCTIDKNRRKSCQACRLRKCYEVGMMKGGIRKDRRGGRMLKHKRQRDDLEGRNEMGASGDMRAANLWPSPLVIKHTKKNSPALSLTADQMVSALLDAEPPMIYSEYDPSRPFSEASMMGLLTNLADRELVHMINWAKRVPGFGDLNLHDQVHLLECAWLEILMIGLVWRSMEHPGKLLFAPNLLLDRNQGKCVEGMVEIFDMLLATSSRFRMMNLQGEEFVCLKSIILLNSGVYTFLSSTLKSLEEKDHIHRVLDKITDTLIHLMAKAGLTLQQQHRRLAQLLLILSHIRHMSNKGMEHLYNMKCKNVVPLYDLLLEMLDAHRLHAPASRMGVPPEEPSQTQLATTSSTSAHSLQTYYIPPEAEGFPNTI
How it was run: (§3)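 Antiuterotrophic (Dorfman) assay in immature 20-day-old female NMRI mice, groups of 10. Uterine growth was stimulated with estrone (0.1 μg) and the test compound was given alongside it, sc daily for 3 days in 0.1 mL olive oil. Uteri were taken 24 h after the last dose. Uterine weight is reported as means ± SD and inhibition as % of the estrone-stimulated response.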

[7] = test system: Estrogen receptor (Bos taurus); assay: Displacement of [3H]estradiol from calf estrogen receptor
Rattus norvegicus [8] = species: Rattus norvegicus; assay: Partial remission of DMBA-induced hormone-dependent mammary carcinoma tumors in rats at 17 mg; format: functional; how it was run: as §1
[9] = target: T1, Estrogen receptor (Mus musculus); assay: Estrogenic activity in uterotrophic test in mice at 100 ug; format: functional
How it was run: (§4)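 Uterine growth stimulation in immature female NMRI mice, 20 days old (14.5 ± 1.2 g), 10 per group. Test compound in 0.1 mL olive oil was given sc daily for 3 days. Uteri were excised 24 h after the final injection and weighed. Effect is reported as mean ± SD.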

Rattus norvegicus [10] = species: Rattus norvegicus; assay: Progression of DMBA-induced hormone-dependent mammary carcinoma tumors in rats at 8.5 mg; format: functional
[11] = target: T1, Estrogen receptor (Mus musculus); assay: Estrogenic activity in uterotrophic test in mice at 300 ug; format: functional
How it was run: (§5)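 Immature (20-day-old) female NMRI mice, 14.5 ± 1.2 g, randomized into groups of 10. Given the test compound sc daily for 3 days in 0.1 mL olive oil. Uteri removed 24 h after the last injection; uterine weight taken as the read-out, means ± SD. Dose in μg.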

[12] = target: T1, Estrogen receptor (Mus musculus); assay: Antiestrogenic activity in uterotrophic test in mice at 0 ug; format: functional
How it was run: (§6)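 Immature female NMRI mice, 20 days old (14.5 ± 1.2 g), randomly grouped 10 per group. Each received a daily sc injection for 3 days of 0.1 mL olive oil solution containing test compound, together with estrone to stimulate uterine growth. Uteri were removed 24 h after the last injection and weighed. Results are reported as % inhibition of the estrone-stimulated uterine weight gain, mean ± SD.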

[13] = target: T1, Estrogen receptor (Mus musculus); assay: Inhibitory activity in mouse uterine weight test at 100 ug; format: functional; how it was run: as §3
[14] = target: T1, Estrogen receptor (Mus musculus); assay: Estrogenic activity in uterotrophic test in mice at 0 ug; format: functional; how it was run: as §4
Rattus norvegicus [15] = species: Rattus norvegicus; assay: Percent unchanged tumor size of DMBA-induced hormone-dependent mammary carcinoma tumors in rats at 34 mg; format: functional
Rattus norvegicus [16] = species: Rattus norvegicus; assay: Percent change in body weight DMBA-induced hormone-dependent mammary carcinoma tumors in ovariectomised rats after 7 days; format: functional; how it was run: as §2
Rattus norvegicus [17] = species: Rattus norvegicus; assay: Final number of DMBA-induced hormone-dependent mammary carcinoma tumors in rats at 34 mg; format: functional
How it was run: (§7)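 Sprague-Dawley rats carrying DMBA-induced, hormone-dependent mammary adenocarcinoma, at least one tumor >140 mm², were placed in groups of ten. Compounds were given sc, with doses in mg/kg: a single daily dose Monday to Thursday and a double dose on Friday. Ovariectomy served as a comparator group. New tumors arising during the test were counted.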

Rattus norvegicus [18] = species: Rattus norvegicus; assay: Number of DMBA-induced hormone-dependent mammary carcinoma tumors in ovariectomised rats; format: functional; how it was run: as §2
Rattus norvegicus [19] = species: Rattus norvegicus; assay: Initial tumor number of DMBA-induced hormone-dependent mammary carcinoma in rats at 34 mg; format: functional; how it was run: as §1
Rattus norvegicus [20] = species: Rattus norvegicus; assay: Percent change in DMBA-induced hormone-dependent mammary carcinoma tumor area in ovariectomised rats after 28 days; format: functional; how it was run: as §2
Rattus norvegicus [21] = species: Rattus norvegicus; assay: Partial remission of DMBA-induced hormone-dependent mammary carcinoma tumors in rats at 34 mg; format: functional; how it was run: as §1
[22] = target: T1, Estrogen receptor (Mus musculus); assay: Antiestrogenic activity in uterotrophic test in mice at 100 ug; format: functional; how it was run: as §6
[23] = target: T1, Estrogen receptor (Mus musculus); assay: Antiestrogenic activity in uterotrophic test in mice at 1000 ug; format: functional; how it was run: as §6
Rattus norvegicus [24] = species: Rattus norvegicus; assay: Complete remission of DMBA-induced hormone-dependent mammary carcinoma tumors in ovariectomised rats; format: functional
How it was run: (§8)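 Female SD rats bearing DMBA-induced, hormone-dependent mammary adenocarcinoma, with at least one tumor >140 mm², were grouped in tens. Dosing was sc per kg body weight: a single dose daily Monday–Thursday and a double dose Friday. Ovariectomy served as the comparison arm. Complete remission was defined as a tumor no longer palpable. Body weight and tumor area changes were also recorded.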

Rattus norvegicus [25] = species: Rattus norvegicus; assay: Percent change in body weight DMBA-induced hormone-dependent mammary carcinoma tumors in rats at 17 mg for 7 days; format: functional
How it was run: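 DMBA-induced, hormone-dependent mammary adenocarcinoma in SD rats; animals carrying at least one tumor over 140 mm² put in groups of ten. Compound given sc, dose per kg body weight per day: single dose Monday to Thursday, double dose Friday. Body weight read out as % change, alongside tumor counts, remission categories and % change in tumor area.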

Rattus norvegicus [26] = species: Rattus norvegicus; assay: Percent unchanged tumor size of DMBA-induced hormone-dependent mammary carcinoma tumors in rats at 8.5 mg; format: functional
Rattus norvegicus [27] = species: Rattus norvegicus; assay: Complete remission of DMBA-induced hormone-dependent mammary carcinoma tumors in rats at 8.5 mg; format: functional; how it was run: as §8
Rattus norvegicus [28] = species: Rattus norvegicus; assay: Partial remission of DMBA-induced hormone-dependent mammary carcinoma tumors in ovariectomised rats; format: functional; how it was run: as §2
[29] = target: T1, Estrogen receptor (Mus musculus); assay: Estrogenic activity in uterotrophic test in mice at 2700 ug; format: functional; how it was run: as §4
Rattus norvegicus [30] = species: Rattus norvegicus; assay: Percent change in DMBA-induced hormone-dependent mammary carcinoma tumor area at 17 mg after 28 days; format: functional; how it was run: as §1
Rattus norvegicus [31] = species: Rattus norvegicus; assay: Complete remission of DMBA-induced hormone-dependent mammary carcinoma tumors in rats at 34 mg; format: functional; how it was run: as §8
Rattus norvegicus [32] = species: Rattus norvegicus; assay: Partial remission of DMBA-induced hormone-dependent mammary carcinoma tumors in rats at 8.5 mg; format: functional; how it was run: as §1
[33] = target: T1, Estrogen receptor (Mus musculus); assay: Estrogenic activity in uterotrophic test in mice at 30 ug; format: functional; how it was run: as §4
[34] = target: T1, Estrogen receptor (Mus musculus); assay: Inhibitory activity in mouse uterine weight test at 0.1 ug; format: functional; how it was run: as §3
Rattus norvegicus [35] = species: Rattus norvegicus; assay: Final number of DMBA-induced hormone-dependent mammary carcinoma tumors in rats at 17 mg; format: functional; how it was run: as §7
Rattus norvegicus [36] = species: Rattus norvegicus; assay: Percent change in DMBA-induced hormone-dependent mammary carcinoma tumor area at 34 mg after 28 days; format: functional; how it was run: as §1
Rattus norvegicus [37] = species: Rattus norvegicus; assay: Progression of DMBA-induced hormone-dependent mammary carcinoma tumors in ovariectomised rats; format: functional; how it was run: as §2
Rattus norvegicus [38] = species: Rattus norvegicus; assay: Initial tumor number of DMBA-induced hormone-dependent mammary carcinoma in rats at 8.5 mg; format: functional; how it was run: as §1
Rattus norvegicus [39] = species: Rattus norvegicus; assay: Initial tumor number of DMBA-induced hormone-dependent mammary carcinoma in rats at 17 mg; format: functional; how it was run: as §1
Rattus norvegicus [40] = species: Rattus norvegicus; assay: Progression of DMBA-induced hormone-dependent mammary carcinoma tumors in rats at 34 mg; format: functional
[41] = target: T1, Estrogen receptor (Mus musculus); assay: Antiestrogenic activity in uterotrophic test in mice at 3.3 ug; format: functional; how it was run: as §6
Rattus norvegicus [42] = species: Rattus norvegicus; assay: Percent change in body weight DMBA-induced hormone-dependent mammary carcinoma tumors in rats at 8.5 mg for 7 days; format: functional
Rattus norvegicus [43] = species: Rattus norvegicus; assay: Final number of DMBA-induced hormone-dependent mammary carcinoma tumors in rats at 8.5 mg; format: functional; how it was run: as §7
[44] = target: T1, Estrogen receptor (Mus musculus); assay: Inhibitory activity in mouse uterine weight test at 3.3 ug; format: functional; how it was run: as §3
[45] = target: T1, Estrogen receptor (Mus musculus); assay: Estrogenic activity in uterotrophic test in mice at 900 ug; format: functional; how it was run: as §5
Rattus norvegicus [46] = species: Rattus norvegicus; assay: Complete remission of DMBA-induced hormone-dependent mammary carcinoma tumors in rats at 17 mg; format: functional; how it was run: as §8

CCCCC(c1cccc(O)c1)C(CCCC)c1cccc(O)c1 (stereo unspecified)
Change (Rattus norvegicus [1]): 534% | Change (Rattus norvegicus [2]): 0.3% | Tumors (Rattus norvegicus [3]): 55% | Tumors (Rattus norvegicus [4]): 36% | Tumors (Rattus norvegicus [5]): 3% | inhibition [6]: 1% | Ka [7]: 2.3e+07 M⁻¹ | Tumors (Rattus norvegicus [8]): 6% | Effect [9]: 12.6 | Tumors (Rattus norvegicus [10]): 65% | Effect [11]: 16.5 | Effect [12]: 10.5 | inhibition [13]: 45% | Effect [14]: 10.5 | Tumors (Rattus norvegicus [15]): 27% | Change (Rattus norvegicus [16]): 3.6% | No. of tumors (Rattus norvegicus [17]): 30 | No. of tumors (Rattus norvegicus [18]): 8 | No. of tumors (Rattus norvegicus [19]): 22 | Change (Rattus norvegicus [20]): -96% | Tumors (Rattus norvegicus [21]): 9% | Effect [22]: 25.9 | Effect [23]: 38.1 | Tumors (Rattus norvegicus [24]): 74% | Change (Rattus norvegicus [25]): 1.7% | Tumors (Rattus norvegicus [26]): 24% | Tumors (Rattus norvegicus [27]): 2% | Tumors (Rattus norvegicus [28]): 23% | Effect [29]: 35.2 | Change (Rattus norvegicus [30]): 389% | Tumors (Rattus norvegicus [31]): 6% | Tumors (Rattus norvegicus [32]): 9% | Effect [33]: 11.2 | inhibition [34]: 3% | No. of tumors (Rattus norvegicus [35]): 45 | Change (Rattus norvegicus [36]): 260% | Tumors (Rattus norvegicus [37]): 0% | No. of tumors (Rattus norvegicus [38]): 21 | No. of tumors (Rattus norvegicus [39]): 27 | Tumors (Rattus norvegicus [40]): 58% | Effect [41]: 33.9 | Change (Rattus norvegicus [42]): 1.5% | No. of tumors (Rattus norvegicus [43]): 37 | inhibition [44]: 16% | Effect [45]: 30.8 | Tumors (Rattus norvegicus [46]): 3%
